In ChEMBL document CHEMBL3860103, “Antibacterial and Antibiofilm Activity of Cationic Small Molecules with Spatial Positioning of Hydrophobicity: An in Vitro and in Vivo Evaluation” (J Med Chem, 2016):
Calls of active or inactive are those of the source. No cut-off for these calls is given here.

Legend:
Escherichia coli [1] = assay: Antibacterial activity against Escherichia coli incubated for 24 hrs; type: functional
Outline: (§1)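 Broth microdilution: 6 h cultures diluted to ~10^5 CFU/mL in medium; compounds 2-fold serially diluted in water, mixed 1:3 with bacterial suspension. Incubated 24 h, 37 °C; OD600 read. MIC = concentration with OD similar to medium-only control. Triplicate wells, experiments repeated at least twice.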

Staphylococcus aureus [2] = assay: Antibacterial activity against methicillin-resistant Staphylococcus aureus incubated for 24 hrs; type: functional
Outline: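 MRSA (ATCC 33591) from a 6 h culture (~10^9 CFU/mL), diluted to ~10^5 CFU/mL in medium. Compounds in water, 2-fold serial dilutions, combined with the bacteria at 1:3 by volume and incubated 24 h at 37 °C. OD600 read. MIC is the lowest concentration whose OD matches the media-only control. Triplicate wells; experiments repeated at least twice.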

[3] = Induction of hemolysis in human RBC incubated for 1 hr; type: cell-based, Erythrocyte; conditions: red blood cells
Outline: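 Washed human RBCs from heparinized blood, 5 vol% in PBS, mixed 3:1 with serially diluted compounds; 1 h at 37 °C. Centrifuged; supernatant A540 read. Hemolysis % = (A−A0)/(Atotal−A0)×100, with water as 0% and 0.1 vol% Triton X-100 as full lysis.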

Staphylococcus aureus [4] = assay: Antibacterial activity against Staphylococcus aureus incubated for 24 hrs; type: functional; outline: as §1
Escherichia coli [5] = assay: Induction of biofilm disruption in Escherichia coli after 24 hrs by confocal laser-scanning microscopy; type: functional
Outline: (§2)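 Biofilms grown on glass coverslips from ~10^5 CFU/mL: S. aureus in nutrient medium + 1% glucose + 1% NaCl, 24 h; E. coli in M9 + 0.5% glycerol + 0.02% casamino acid, 72 h; stationary, 37 °C. After PBS wash, treated 24 h at 37 °C with 32 µg/mL in the same medium; media-only control. Stained with SYTO 9 (5 µM), imaged by confocal microscopy.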

Staphylococcus aureus [6] = assay: Induction of biofilm disruption in Staphylococcus aureus after 24 hrs by confocal laser-scanning microscopy; type: functional; outline: as §2
Staphylococcus aureus [7] = assay: Induction of membrane permeabilization in Staphylococcus aureus at 32 ug/ml after 0 to 20 mins by propidium iodide dye based assay; type: functional
Outline: (§3)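 Membrane permeabilization of S. aureus or E. coli followed as increase in propidium iodide fluorescence after adding compounds at 32 µg/mL.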

Staphylococcus aureus [8] = assay: Induction of membrane depolarization in Staphylococcus aureus at 32 ug/ml after 0 to 20 mins by […] dye based assay; type: functional
Outline: (§4)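 Membrane-potential dye DiSC3(5) taken up by S. aureus or E. coli; depolarization followed as rise in dye fluorescence after adding compounds at 32 µg/mL.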

Escherichia coli [9] = assay: Induction of membrane permeabilization in Escherichia coli at 32 ug/ml after 0 to 20 mins by propidium iodide dye based assay; type: functional; outline: as §3
Escherichia coli [10] = assay: Induction of membrane depolarization in Escherichia coli at 32 ug/ml after 0 to 20 mins by […] dye based assay; type: functional; outline: as §4
[11] = Selectivity index, ratio of HC50 for induction of hemolysis in human RBC to MIC for Escherichia coli
[12] = Selectivity index, ratio of HC50 for induction of hemolysis in human RBC to MIC for Staphylococcus aureus
Staphylococcus aureus [13] = assay: Antibacterial activity against Staphylococcus aureus infected in BALB/c mouse model of superficial skin infection and biofilm formation assessed as reduction in bacterial load in skin at 40 mg/kg applied topically once daily for 4 days and measured 18 hrs after last dose by FEI field emission scanning electron microscopy relative to un-treated control; type: functional, organism-based
Outline: (§5)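 Female BALB/c mice (6–8 weeks, 18–22 g) made neutropenic with cyclophosphamide i.p. (150 mg/kg, then 100 mg/kg 3 days later), anesthetized, backs shaved, wounded and infected with MRSA ATCC 33591. After 24 h biofilm formation, 40 mg/kg applied topically to wound once daily for 4 days (n = 5/group; untreated control). Skin collected 18 h after last dose for CFU/g; portions formalin-fixed for SEM.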

Staphylococcus aureus [14] = assay: Antibacterial activity against Staphylococcus aureus infected in BALB/c mouse model of superficial skin infection and biofilm formation assessed as reduction in bacterial load in skin at 40 mg/kg applied topically once daily for 4 days and measured 18 hrs after last dose; type: functional; outline: as §5
[15] = Toxicity in HEK293 cells assessed as induction of cell death at 64 ug/ml incubated for 24 hrs by calcein AM and propidium iodide dye based fluorescence microscopy; conditions: human, hek293, 24 h
Outline: (§6)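 HEK 293 cells seeded ~10^4 cells/well, treated with compounds for 24 h (16, 32 or 64 µg/mL); 0.1% Triton X positive, untreated negative control. Stained with calcein AM (2 µM) and PI (4.5 µM) 15 min at 37 °C, 5% CO2; imaged by fluorescence microscopy, 20X objective.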

[16] = Induction of membrane hydration changes in Laurdan dye containing DPPC liposomes assessed as reduction in general polarization at 25 to 100 ug/ml by luminescence spectrometry; type: physicochemical
Outline: (§7)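 Liposomes of 0.5 mM DPPG:DPPE (88:12) or 0.5 mM DPPC with Laurdan (lipid:dye 100:1), hydrated in PBS pH 7.4, 10 freeze–thaw cycles, sonicated 15 min at 70 °C. Compounds added in PBS (lipid:compound 7.4:1), tested at 25, 50, 100 µg/mL; emission at 440 and 490 nm (ex 350 nm), 37 °C. GP = (I440−I490)/(I440+I490).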

Mus musculus [17] = assay: Toxicity in topically dosed mouse assessed as induction of less fur appearance at 200 mg/kg after 14 days by OECD425 guidelines based method; type: organism-based; conditions: in vivo, topical_or_ocular, 336 h
[18] = Toxicity in HEK293 cells assessed as induction of cell death at 32 ug/ml incubated for 24 hrs by calcein AM and propidium iodide dye based fluorescence microscopy; conditions: human, hek293, 24 h; outline: as §6
[19] = Induction of membrane hydration changes in Laurdan dye containing DPPG:DPPE (88:12) liposomes assessed as reduction in general polarization at 25 to 100 ug/ml by luminescence spectrometry; type: physicochemical; outline: as §7
[20] = Toxicity in HEK293 cells assessed as cell density level at 16 ug/ml incubated for 24 hrs by calcein AM and propidium iodide dye based fluorescence microscopy; conditions: human, hek293, 24 h; outline: as §6
Mus musculus [21] = assay: Toxicity in topically dosed mouse assessed as induction of skin darkening at 200 mg/kg after 14 days by OECD425 guidelines based method; type: organism-based; conditions: in vivo, topical_or_ocular, 336 h
[22] = Toxicity in HEK293 cells assessed as partial induction of cell death at 32 ug/ml incubated for 24 hrs by calcein AM and propidium iodide dye based fluorescence microscopy; conditions: human, hek293, 24 h; outline: as §6

Row | Compound | MIC (Escherichia coli [1]) | MIC (Staphylococcus aureus [2]) | HC50 at 1 h [3] | MIC (Staphylococcus aureus [4]) | also measured
1 | CCCCCCCCNC(=O)C[N+](C)(C)CCCCCCCCCC[N+](C)(C)CC(=O)NCCCCCCCC.[Br-].[Br-] | 1 µg/mL | 2 µg/mL | 100 µg/mL | 1 µg/mL | –
2 | CCCCCCNC(=O)C[N+](C)(C)CC[N+](C)(C)CC(=O)NCCCCCC.[Br-].[Br-] | 250 µg/mL | 250 µg/mL | > 1000 µg/mL | 125 µg/mL | –
3 | CCCCCCCCNC(=O)C[N+](C)(C)CCCC[N+](C)(C)CC(=O)NCCCCCCCC.[Br-].[Br-] | 8 µg/mL | 3.9 µg/mL | 310 µg/mL | 2 µg/mL | –
4 | CCCCCCCCCCCCCC[N+](C)(C)Cc1ccccc1 | – | – | – | – | MBEC (Escherichia coli [5]): Active; MBEC (Staphylococcus aureus [6]): Active
5 | CCCCCCCCCCNC(=O)C[N+](C)(C)CC[N+](C)(C)CC(=O)NCCCCCCCCCC.[Br-].[Br-] | 4 µg/mL | 2 µg/mL | 65 µg/mL | 2 µg/mL | Activity (Staphylococcus aureus [7]): Active; Activity (Staphylococcus aureus [8]): Active; Activity (Escherichia coli [9]): Active; Activity (Escherichia coli [10]): Active; Selectivity Index [11]: 16; Selectivity Index [12]: 32
6 | CCCCCCCCNC(=O)C[N+](C)(C)CCCCCCCCCCCC[N+](C)(C)CC(=O)NCCCCCCCC.[Br-].[Br-] | 2 µg/mL | 1 µg/mL | 65 µg/mL | 1 µg/mL | –
7 | CCCCCCCCCCNC(=O)C[N+](C)(C)CCCCCC[N+](C)(C)CC(=O)NCCCCCCCCCC.[Br-].[Br-] | 2 µg/mL | 2 µg/mL | 58 µg/mL | 2 µg/mL | –
8 | N,N,N-trimethylhexadecan-1-aminium bromide | – | – | – | – | MBEC (Escherichia coli [5]): Active; MBEC (Staphylococcus aureus [6]): Active
9 | CC(=O)O[C@H]1C[C@@]2(C)[C@@H](C[C@@H](O)[C@H]3[C@@]4(C)CC[C@@H](O)[C@@H](C)[C@@H]4CC[C@@]32C)/C1=C(\CCC=C(C)C)C(=O)O [FUSIDIC ACID] | – | – | – | – | Activity (Staphylococcus aureus [13]): Active; Activity (Staphylococcus aureus [14]): 2.2 log10CFU/g
10 | CCCCCCNC(=O)C[N+](C)(C)CCCCCCCCCC[N+](C)(C)CC(=O)NCCCCCC.[Br-].[Br-] | 6 µg/mL | 4 µg/mL | > 1000 µg/mL | 4 µg/mL | Activity (Staphylococcus aureus [7]): Active; Activity (Staphylococcus aureus [8]): Active; Activity (Escherichia coli [9]): Active; Activity (Escherichia coli [10]): Active; Selectivity Index [11]: 207; Selectivity Index [12]: 310
11 | CCCCCCNC(=O)C[N+](C)(C)CCCCCCCC[N+](C)(C)CC(=O)NCCCCCC.[Br-].[Br-] | 31 µg/mL | 31 µg/mL | > 1000 µg/mL | 16 µg/mL | –
12 | CCCCCCCCNC(=O)C[N+](C)(C)CC[N+](C)(C)CC(=O)NCCCCCCCC.[Br-].[Br-] | 8 µg/mL | 3.9 µg/mL | 350 µg/mL | 2 µg/mL | –
13 | CCCCCCCCCCNC(=O)C[N+](C)(C)CCCCCCCCCCCC[N+](C)(C)CC(=O)NCCCCCCCCCC.[Br-].[Br-] | 500 µg/mL | 62 µg/mL | 50 µg/mL | 31 µg/mL | –
14 | CCCCCCCCCC[N+](C)(C)CCCCCCCCCC | – | – | – | – | MBEC (Escherichia coli [5]): Active; MBEC (Staphylococcus aureus [6]): Active
15 | CCCCCCCCCCNC(=O)C[N+](C)(C)CCCCCCCCCC[N+](C)(C)CC(=O)NCCCCCCCCCC.[Br-].[Br-] | 8 µg/mL | 4 µg/mL | 55 µg/mL | 4 µg/mL | –
16 | CCCCCCCCCCNC(=O)C[N+](C)(C)CCCC[N+](C)(C)CC(=O)NCCCCCCCCCC.[Br-].[Br-] | 2 µg/mL | 2 µg/mL | 60 µg/mL | 2 µg/mL | Activity (Staphylococcus aureus [7]): Active; Activity (Staphylococcus aureus [8]): Active; Activity [15]: Toxic; Activity [16]: Active; Activity (Mus musculus [17]): Toxic; Activity [18]: Toxic; Activity (Escherichia coli [9]): Active; Activity [19]: Active; Activity (Escherichia coli [10]): Active; Selectivity Index [11]: 30; MBEC (Staphylococcus aureus [6]): 31.2 to 62.5 µg/mL; Activity [20]: Toxic; Selectivity Index [12]: 30; Activity (Mus musculus [21]): Toxic
17 | CCCCCCNC(=O)C[N+](C)(C)CCCC[N+](C)(C)CC(=O)NCCCCCC.[Br-].[Br-] | 125 µg/mL | 125 µg/mL | > 1000 µg/mL | 62.5 µg/mL | –
18 | CCCCCCCCCCNC(=O)C[N+](C)(C)CCCCCCCC[N+](C)(C)CC(=O)NCCCCCCCCCC.[Br-].[Br-] | 4 µg/mL | 2 µg/mL | 55 µg/mL | 2 µg/mL | –
19 | CCCCCCNC(=O)C[N+](C)(C)CCCCCC[N+](C)(C)CC(=O)NCCCCCC.[Br-].[Br-] | 125 µg/mL | 125 µg/mL | > 1000 µg/mL | 62.5 µg/mL | –
20 | CCCCCCCCNC(=O)C[N+](C)(C)CCCCCC[N+](C)(C)CC(=O)NCCCCCCCC.[Br-].[Br-] | 6 µg/mL | 4 µg/mL | 300 µg/mL | 2 µg/mL | Activity (Staphylococcus aureus [7]): Active; Activity (Staphylococcus aureus [8]): Active; Activity (Escherichia coli [9]): Active; Activity (Escherichia coli [10]): Active; Selectivity Index [11]: 50; Selectivity Index [12]: 150
21 | CCCCCCCCNC(=O)C[N+](C)(C)CCCCCCCC[N+](C)(C)CC(=O)NCCCCCCCC.[Br-].[Br-] | 2 µg/mL | 2 µg/mL | 212 µg/mL | 1 µg/mL | Activity (Staphylococcus aureus [7]): Active; Activity (Staphylococcus aureus [8]): Active; Activity [22]: Toxic; Activity [15]: Toxic; Activity (Escherichia coli [9]): Active; Activity (Escherichia coli [10]): Active; Selectivity Index [11]: 106; Activity [20]: Toxic; Selectivity Index [12]: 182
